Test results published in PMC10757425 (Toxicology, 2023).
Entries after “also recorded” stand apart in the source; their conditions may differ.

Key:
[1] = 45-day study, female rats; ref Aqil et al., 2014; cited from earlier work
Sprague-Dawley rats [2] = assay: Histopathology; assay type: in vivo; details: for prevalence of minimal liver inflammation (% of evaluated slides): sham 37.5%
In short: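 After 28 days of implant exposure, brain, accessory lobe of right lung and left lateral liver lobe were formalin-fixed and H&E stained (8 rats/group, 2 per cohort, random). A veterinary pathologist scored brain regions (prefrontal cortex, striatum, hippocampus, cerebellum) and lung and liver for inflammation (any immune cells), hemorrhage, edema, necrosis, apoptosis and morphology. Brain was also scored for gliosis; lung and liver for extramedullary hematopoiesis.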

[3] = General toxicity assessment; assay type: in vivo, Sprague-Dawley rats
In short: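 Rats arrived at 21 days old and were acclimated 7 days. At PND 28, under isoflurane with 1 mg/kg s.c. meloxicam, they received s.c. implants with 0, 1, 5 or 10% w/w test compound (1.3 ± 0.1 mg/g bw), n=15/group. Surgical site and behaviour were checked daily for 5 days. At PND 56, blood was taken by cardiac puncture, rats were perfused with cold PBS and organs harvested.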

Sprague-Dawley rats [4] = assay: Hole Board Test; assay type: in vivo
In short: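 Implant-exposed rats (n=15/group) were tested blind on exposure days 24–28. Each rat was released centrally for 5 min. Distance and head dips (ears passing through a hole) were video-tracked. Analysis: one-way ANOVA with Fisher's LSD; mean ± SD.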

Sprague-Dawley rats [5] = assay: Open Field Test; assay type: in vivo; details: between the groups at any time epoch, two-way ANOVA
In short: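 Implant-exposed rats (n=15/group) were tested blind during exposure days 24–28. The opaque rectangular arena (~5000 cm2, 50 cm walls) was divided into central and outer zones. Each rat started in the center and explored freely for 30 min on two consecutive days. Overhead video tracking recorded distance travelled in 5-min epochs. Analysis: two-way ANOVA.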

[6] = In vivo exposure dosimetry: 4-52 remaining in retrieved subcutaneous implants; set-up: species or system Sprague-Dawley rats; details: for In vivo exposure: 4-52 remaining in the implant / In vivo exposure: 4-52 remaining in the implant (%): subcutaneous implant, 28 days, male rats
In short: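 Male rats carried s.c. implants (0, 1, 5 or 10% w/w; 1.3 ± 0.1 mg/g bw) from PND 28 for 28 days. Retrieved implants were dissolved in 10 mL DCM, diluted 3-fold and read by UV/Vis at 285 nm against a matrix-matched calibration curve. Internal dose was taken as total load minus remaining amount, assuming 100% bioavailability.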

[7] = In vitro release from polymeric implants; details: after 28 days
Sprague-Dawley rats [8] = assay: Elevated Plus Maze; assay type: in vivo
[9] = OH-PCB disposition in serum and tissues by GC-MS/MS; assay type: in vivo, Sprague-Dawley rats; details: for detection in serum, brain, liver, and lung / rank order of levels across serum and tissues: male rats, 28 days of 4-52 implant exposure
In short: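 Male Sprague-Dawley rats received a subcutaneous polymeric implant (1.3 ± 0.1 mg/g body weight) on the back at PND 28, loaded at 0, 1, 5 or 10% (w/w) test compound, for 28 days. Tissues (n=8/group) were homogenized in 2-propanol and liquid-liquid extracted, with surrogate-recovery and internal-standard correction. LOD came from sham tissues (mean + t0.01 × SD).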

Sprague-Dawley rats [10] = assay: Y-maze; assay type: in vivo
rats = details: developmental exposure via the maternal diet, ref Boix et al., 2010; cited from earlier work
[11] = administered orally with corn oil; ref Rostami and Juhasz, 2011; cited from earlier work
[12] = rats, dip-coated implants; ref Aqil et al. (2014); cited from earlier work

## Clc1cc(Cl)c(-c2cc(Cl)c(Cl)cc2Cl)cc1Cl [PCB 153]
[1]
  released from polymeric implants in vivo: 73%

## Oc1cc(Cl)c(-c2cc(Cl)ccc2Cl)cc1Cl [4-52, 2,2’,5,5’-tetrachlorobiphenyl-4-ol]
Sprague-Dawley rats [2]; exposed or sham rats, 28 days
  histopathological evaluation of brain and lung: no overt treatment-specific lesions
Sprague-Dawley rats [2]; high dose group
  prevalence of minimal liver inflammation (% of evaluated slides): 75%
Sprague-Dawley rats [2]; low dose group
  prevalence of minimal liver inflammation (% of evaluated slides): 12.5%
Sprague-Dawley rats [2]; medium dose group
  prevalence of minimal liver inflammation (% of evaluated slides): 25%
[3]; end of 28-day study
  implantation site: no signs of adverse effects
[3]; implants with 0, 1, 5 or 10% of 4-52, 28 days
  adverse outcomes throughout the study: No adverse outcomes
[3]; implants with 1, 5, 10% 4-52 vs sham, 28 days
  body weight gain: No significant differences
[3]; subcutaneous 4-52 exposure, 28 days
  other organ weights: no significant effects; also recorded: no other organ weights were affected
[3]; subcutaneous 4-52 exposure, 28 days, p < 0.001
  relative liver weight (% of body weight): decreased dose-dependently; also recorded: significant decrease
Sprague-Dawley rats [4]; exposed vs sham groups, one-way ANOVA, p = 0.297
  Hole Board Test total distance traveled: no significant differences
Sprague-Dawley rats [4]; exposed vs sham groups, one-way ANOVA, p = 0.433
  Hole Board Test number of head dipping: no significant differences; also recorded: did not affect
Sprague-Dawley rats [4]; medium-exposed rats, post hoc Fisher’s LSD, p = 0.071
  Hole Board Test total distance traveled: slightly reduced; also recorded: trend of a decrease
Sprague-Dawley rats [5]
  Open Field Test locomotor activity (travel distance) in 5 min epochs over 30 min: no significant differences; also recorded: not altered
[6]; High group, 10% load
  In vivo exposure: 4-52 remaining in the implant: 0.80 ± 0.40 mg
  In vivo exposure: 4-52 remaining in the implant (%): 6.9 ± 3.1%
[6]; Low group, 1% load
  In vivo exposure: 4-52 remaining in the implant: 0.06 ± 0.02 mg
  In vivo exposure: 4-52 remaining in the implant (%): 5.8 ± 2.3%
[6]; Medium group, 5% load
  In vivo exposure: 4-52 remaining in the implant: 0.40 ± 0.20 mg
  In vivo exposure: 4-52 remaining in the implant (%): 6.3 ± 2.8%
[6]; after 28 days of exposure, range over loads
  4-52 left in the implants after in vivo exposure: 5.8-6.9%
[7]; High group, 10% load
  In vitro release: 4-52 remaining in the implant (%): 5.2 ± 1.1%
[7]; Low group, 1% load
  In vitro release: 4-52 remaining in the implant (%): 3.4 ± 0.9%
[7]; Medium group, 5% load
  In vitro release: 4-52 remaining in the implant (%): 2.9 ± 1.8%
Sprague-Dawley rats [8]; high group, did not reach statistical significance, p = 0.076
  Elevated Plus Maze time in the open arm: marginally increased
Sprague-Dawley rats [8]; high-exposed group vs sham, post hoc Fisher’s LSD, p = 0.043
  Elevated Plus Maze time in the enclosed arm: significantly decreased
Sprague-Dawley rats [8]; medium exposed group, post hoc Fisher’s LSD, p = 0.097
  Elevated Plus Maze distance traveled in the enclosed arm: trend of reduction; also recorded: decreased
[9]; all compartments
  levels in serum and tissues versus 4-52 dose: increased with increasing 4-52 doses
[9]
  detection in serum, brain, liver, and lung: detected
  rank order of levels across serum and tissues: serum >> liver > lung > brain
Sprague-Dawley rats [10]; all exposure groups, one-way ANOVA, p = 0.262
  Y-maze percentage of spontaneous alternation: no significant changes; also recorded: did not affect
Sprague-Dawley rats [10]; all exposure groups, one-way ANOVA, p = 0.300
  Y-maze total distance traveled: no significant changes
Sprague-Dawley rats [10]; all exposure groups, one-way ANOVA, p = 0.342
  Y-maze number of total entries: no significant changes
Sprague-Dawley rats [10]; medium-exposed group vs sham, post hoc Fisher’s LSD, p = 0.067
  Y-maze total distance traveled: trend to decrease; also recorded: trend of a decrease
Sprague-Dawley rats [10]; medium-exposed group vs sham, post hoc Fisher’s LSD, p = 0.087
  Y-maze total number of entries: trend to decrease; also recorded: trend of a decrease

## Oc1cc(Cl)c(-c2cc(Cl)c(O)cc2Cl)cc1Cl [4,4’-52, 4,4’-dihydroxy-2,2’,5,5’-tetrachlorobiphenyl]
[9]; after 4-52 implant exposure
  detection in the brain: only found in the medium and high-dose groups
  detection in the lung: detected
  presence in the serum and liver: present in the serum and liver from all exposure groups
[9]
  detection in serum, brain, liver, and lung: detected
  rank order of levels across serum and tissues: serum > lung > liver > brain

## Clc1ccc(Cl)c(-c2cc(Cl)ccc2Cl)c1 [PCB 52, 2,2’,5,5’-Tetrachlorobiphenyl]
rats
  Y-maze performance: did not affect
  motor coordination: impaired
[11]
  oral bioavailability rate: 52.9%

## Clc1ccc(-c2cc(Cl)c(Cl)c(Cl)c2)cc1Cl [PCB 126]
[1]
  released from polymeric implants in vivo: 49%
[12]
  liver weights compared to sham controls: significantly increased
